The text below walks through data of ChEMBL document CHEMBL1126698, “Synthesis and amnesia-reversal activity of a series of 7- and 5-membered 3-acylamino lactams” (1993).

Assay type in all cases: functional
For experiment [1], the system named is Mus musculus. As to the kind of experiment: Amnesia-reversal activity in ECS-induced amnesia model of mice at 1 mg/kg i.p. The settings on record: route intraperitoneal. The method, boiled down: (§1)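 Male CD1 mice (24–28 g), step-through passive avoidance. Amnesia induced by ECS through auricular electrodes (20 mA, 0.6 ms pulses, 0.5 s, 50 Hz) immediately after the acquisition trial. Compound given ip 30 min before acquisition, at doses equimolar to 1 or 10 mg/kg Piracetam. Retention latency capped at 300 s. AA = CI(treated)/CI(sham) × 100, with CI derived from Mann-Whitney U versus amnesic controls.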

The test system of experiment [2] is Mus musculus. As to the kind of experiment: Amnesia-reversal activity in ECS-induced amnesia model of mice at 10 mg/kg i.p. Particulars: route intraperitoneal. The method, boiled down: as §1
The subject of experiment [3] is Mus musculus. As to the kind of experiment: Amnesia-reversal activity in scopolamine-induced amnesia model of mice at 1 mg/kg i.p. Particulars: route intraperitoneal. Put shortly: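 Step-through passive avoidance in male CD1 mice (24–28 g). Scopolamine hydrobromide 1.5 mg/kg sc given 15 min before the acquisition trial. Test substance given ip 30 min before acquisition at a dose equimolar to 1 mg/kg Piracetam. Retention latency end point 300 s. AA is the treated-to-sham ratio of confrontation indices (×100), each index computed from Mann-Whitney U against the scopolamine-only group.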

The subject of experiment [4] is Mus musculus. Briefly: Amnesia-reversal activity evaluated in ECS-induced amnesia model of mice at a dose of 1 mg/kg. Put shortly:
(§2)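 Male CD1 mice (24–28 g), step-through passive avoidance, retention end point 300 s. ECS via auricular electrodes (20 mA, 0.6 ms pulses, 0.5 s, 50 Hz) immediately after the acquisition trial. Compounds given ip 30 min before acquisition at doses equimolar to 1, 10 (and 100 for references) mg/kg Piracetam. Retention latency vs control by Mann-Whitney U. AA = CI treated/CI sham ×100.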

Experiment [5] relates to Mus musculus. Briefly: Amnesia-reversal activity evaluated in ECS-induced amnesia model of mice at a dose of 10 mg/kg. The method, boiled down:
as §2

The subject of experiment [6] is Mus musculus. As to the kind of experiment: Amnesia-reversal activity evaluated in scopolamine-induced amnesia model of mice at a dose of 1 mg/kg. Put shortly:
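Male CD1 mice (24–28 g), step-through passive avoidance, retention end point 300 s. Scopolamine hydrobromide 1.5 mg/kg sc 15 min before acquisition. Compounds given ip 30 min before acquisition at a dose equimolar to 1 mg/kg Piracetam. Retention latency vs control by Mann-Whitney U. AA = CI treated/CI sham ×100.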

Experiment [7] relates to Mus musculus. Briefly: Amnesia-reversal activity (AA) evaluated in ECS-induced amnesia model of mice at a dose of 100 mg/kg. Put shortly: as §2

Structures are written as SMILES.

With `O=C(CCCc1ccccc1)NC1CCCCNC1=O` (stereo not drawn), the AA is on record as 0 in experiment [1], 0 in experiment [2] and 5 in experiment [3].

For `O=CNC1CCNC1=O` (stereo not drawn), the AA stood at 53 in experiment [4], 9 in experiment [5] and 0 in experiment [6].

On to `O=C(CCCc1ccccc1)N[C@H]1CCCCN(CCO)C1=O`, for which the figures for the AA in experiment [1], in experiment [2] and in experiment [3] were 7, 20 and 12, respectively.

For the molecule `O=C(CN1CCCC1=O)NC1CCCCNC1=O` (stereo not drawn), the values for the AA in experiment [1], in experiment [2] and in experiment [3] were 10, 0 and 21, respectively.

With `COc1ccc(C(=O)N2CCCC2=O)cc1` [ANIRACETAM], the AA in experiment [1] was 29; in experiment [2], 0; in experiment [7], 83; in experiment [3], 18.

Take `O=C(NC1CCCCNC1=O)c1cccc(C(F)(F)F)c1` (stereo not drawn): the AA is on record as 18 in experiment [1], 17 in experiment [2] and 65 in experiment [3].

For the molecule `N[C@H]1CCCCNC1=O`, the results for the AA in experiment [4], in experiment [5] and in experiment [6] were 37, 26 and 47, respectively.

On to `O=C1NCCCCC1NC(=O)[C@@H]1CCCN1C(=O)OCc1ccccc1` (stereo partly drawn), for which the AA in experiment [1] amounted to 0; in experiment [3], 27.

For the molecule `NC(=O)CN1CCCC1=O` [PIRACETAM], the results for the AA in experiment [1], in experiment [2] and in experiment [7] were 0, 0 and 39, respectively.

`NC(=O)CN1CC(O)CC1=O` (stereo not drawn) [OXIRACETAM]: the AA in experiment [1] came to 31; in experiment [2] it was 8; in experiment [7], 57; in experiment [3], 0.

Take `COc1cc(C(=O)NC2CCCCNC2=O)cc(OC)c1OC` (stereo not drawn): the AA in experiment [1] was determined as 31; in experiment [2], 42; in experiment [3], 0.

On to `O=C(NC1CCNC1=O)c1cccc(C(F)(F)F)c1` (stereo not drawn), for which the AA turned out to be 51 in experiment [1], 58 in experiment [2] and 0 in experiment [3].

Take `O=CCN1CCCC[C@H](NC(=O)CCCc2ccccc2)C1=O`: the figures for the AA in experiment [4], in experiment [5] and in experiment [6] were 0, 25 and 26, respectively.

On to `CC(=O)NC1CCCCNC1=O` (stereo not drawn), for which the values for the AA in experiment [1], in experiment [2] and in experiment [3] were 7, 14 and 39, respectively.

Take `N[C@H]1CCNC1=O`: the AA turned out to be 24 in experiment [4], 0 in experiment [5] and 0 in experiment [6].

Turning to `COc1ccc(C(=O)NC2CCCCNC2=O)cc1` (stereo not drawn), the AA in experiment [1] stood at 37; in experiment [2], 37; in experiment [3], 0.

Regarding `COC(=O)CN1CCCC[C@H](NC(=O)CCCc2ccccc2)C1=O`, the AA in experiment [4], in experiment [5] and in experiment [6] was 0 throughout.

Take `O=C(N[C@@H]1CCCCNC1=O)c1cccc(C(F)(F)F)c1`: the figures for the AA in experiment [1], in experiment [2] and in experiment [3] were 21, 0 and 15, respectively.

In the case of `N[C@@H]1CCCCNC1=O`, the AA in experiment [4] worked out at 0; in experiment [5] it was 25; in experiment [6], 44.

For `NC(=O)CN1CCCC[C@H](NC(=O)CCCc2ccccc2)C1=O`, the AA in experiment [1], in experiment [2] and in experiment [3] was 0 in each case.

Turning to `O=CN[C@H]1CCCCN(CCO)C1=O`, the AA is reported as 46 in experiment [1], 61 in experiment [2] and 7 in experiment [3].

In the case of `COC(=O)CN1CCCC[C@H](NC=O)C1=O`, the AA came to 0 in experiment [1], 9 in experiment [2] and 0 in experiment [3].

Take `NC(=O)CN1CCCC[C@H](NC=O)C1=O`: the AA in experiment [1] worked out at 55; in experiment [2], 9; in experiment [3], 0.

`O=CNC1CCCCNC1=O` (stereo not drawn): the AA in experiment [1] is recorded as 71; in experiment [2], 55; in experiment [3] it was 49.
